Compound activity from PubChem.
STEP block = STEP (human) phosphatase inhibition; P54829; recombinant STEP, OMFP fluorogenic substrate, fluorescence; inhibition, % at 20 µM; actives 0.25% (n = 360,000);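 active = inhibition at 20 µM, scaled per plate between control wells, above about 37%, limit read from the data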;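 note: 0% = DMSO with enzyme and substrate and 100% = substrate only without enzyme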
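System: STEP phosphatase, cell-free reaction; Buffer or medium: Bis-Tris pH 6.0 buffer with DTT, detergent; Incubation: 20 min at room temperature, dark; Measured by: fluorescence, 480/540 nm.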
SUMO1-SIM PPI = SUMO1-SIM interaction modulation; actives 0.33% (n = 360,000); inhibition, % at 20 µM; P63165; SUMO1 binding to a labelled peptide, TR-FRET, 1 h; in the data active = inhibition above about 37%
DNMT1 inh = blocks human DNA methyltransferase DNMT1. P26358. DNMT1 molecular beacon, Hinp1I cleavage, fluorescence. inhibition (reported as % activation of signal), % at 10 µM. actives 0.83% (n = 360,000). AID 588458; in the data active = inhibition above about 50%
Target sequence (P26358 504-1616 limits assumed): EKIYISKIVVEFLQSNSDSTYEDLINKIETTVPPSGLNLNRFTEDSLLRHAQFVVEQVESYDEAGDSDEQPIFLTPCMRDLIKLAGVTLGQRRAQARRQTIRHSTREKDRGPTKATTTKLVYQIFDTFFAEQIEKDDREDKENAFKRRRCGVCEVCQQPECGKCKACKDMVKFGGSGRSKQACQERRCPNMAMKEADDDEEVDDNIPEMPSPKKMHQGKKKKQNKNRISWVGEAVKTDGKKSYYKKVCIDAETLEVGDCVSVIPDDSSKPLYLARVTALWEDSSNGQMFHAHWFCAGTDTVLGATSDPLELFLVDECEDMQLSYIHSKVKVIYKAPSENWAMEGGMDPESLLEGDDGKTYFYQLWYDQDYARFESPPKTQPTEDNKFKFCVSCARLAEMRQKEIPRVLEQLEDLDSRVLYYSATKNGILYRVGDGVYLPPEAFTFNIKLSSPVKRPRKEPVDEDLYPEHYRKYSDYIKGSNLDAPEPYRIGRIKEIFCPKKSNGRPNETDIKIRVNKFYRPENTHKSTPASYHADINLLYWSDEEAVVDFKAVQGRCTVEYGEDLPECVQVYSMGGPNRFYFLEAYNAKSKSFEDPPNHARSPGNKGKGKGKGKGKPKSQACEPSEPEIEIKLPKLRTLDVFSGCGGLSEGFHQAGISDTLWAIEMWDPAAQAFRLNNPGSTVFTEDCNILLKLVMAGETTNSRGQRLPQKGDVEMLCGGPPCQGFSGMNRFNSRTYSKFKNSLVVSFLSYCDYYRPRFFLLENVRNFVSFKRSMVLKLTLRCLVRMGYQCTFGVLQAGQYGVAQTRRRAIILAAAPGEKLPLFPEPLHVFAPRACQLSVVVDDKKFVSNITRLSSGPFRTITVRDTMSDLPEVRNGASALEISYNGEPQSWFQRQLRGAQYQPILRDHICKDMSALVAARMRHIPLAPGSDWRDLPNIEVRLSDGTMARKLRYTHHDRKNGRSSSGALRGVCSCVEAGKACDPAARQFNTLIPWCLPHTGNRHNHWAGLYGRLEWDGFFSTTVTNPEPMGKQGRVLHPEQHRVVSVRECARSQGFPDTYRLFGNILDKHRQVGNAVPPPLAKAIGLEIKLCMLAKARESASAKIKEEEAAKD
LMPTP block = blocks human LMPTP phosphatase; recombinant LMPTP-A, OMFP fluorogenic substrate, fluorescence intensity; inhibition, % at 20 µM; actives 0.22% (n = 360,000); AID 651560;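 active = compounds that cut the enzyme signal by at least half of the control window in the single-dose screen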;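 note: plate controls were DMSO wells with enzyme plus substrate for no effect and substrate without enzyme for full effect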
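Test system: LMPTP-A phosphatase enzyme; input: 0.625 nM LMPTP-A final; reagent: OMFP substrate, 400 µM final; compound dosing: 20 µM single dose, 3% DMSO; incubation: 50 min dark incubation at room temperature; measured by: endpoint fluorescence intensity from OMFP dephosphorylation; measure: % inhibition relative to no-enzyme and uninhibited control wells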
Rpn11 inh = Rpn11 (human) deubiquitinase inhibition. inhibition, % at 20 µM. O00487. actives 0.59% (n = 360,000). AID 588493. human 26S proteasome, Ub4-pepOG fluorescence polarization; 20S core pre-blocked with epoxomicin;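 active = inhibition at 20 µM, scaled to each plate's controls, above about 33%, limit read from the data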
Scp-1 inhibitor = blocks human Scp-1 phosphatase activity; actives 0.88% (n = 340,000); inhibition, % at 20 µM; Recombinant Scp1, phosphopeptide, malachite green phosphate absorbance; Q9GZU7;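 active = inhibition above about 50% at 20 µM, limit read from the data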;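 note: plate controls were DMSO wells with enzyme for no effect and wells lacking enzyme for full effect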
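Test system: SCP-1 phosphatase catalytic domain, residues 76-261 | Compound dosing: One concentration, 20 µM, with 1.0% DMSO | Schedule: 45 min room-temperature reaction, 5 min colour, 30 min stabiliser | Detection: Absorbance at 630 nm | Read-out basis: % inhibition of SCP-1 phosphate liberation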
Rpn11 confirm = Rpn11 inhibition confirmation, single concentration; inhibition, % at 20 µM; purified human 26S proteasome, Ub4-pepOG fluorescence polarization; proteasome pretreated with epoxomicin; shares compounds with Rpn11 inh; actives 29% (n = 1,900)
MMP-2 inh = MMP-2 (human) inhibition counter-screen; shares compounds with Rpn11 inh; recombinant MMP-2, FRET peptide cleavage fluorescence; inhibition, % at 20 µM; actives 4% (n = 1,900); AID 602330;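 note: human MMP-2 activated beforehand with APMA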
Thrombin FP = counter-screen for RPN11 inhibitors: inhibition of bovine thrombin. actives 13% (n = 1,900). inhibition, % at 20 µM. bovine thrombin cleavage of Ub4-pepOG, fluorescence polarization. shares compounds with Rpn11 inh;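 active = mean inhibition at least 40% at 20 µM, or signal 3 deviations below plate average, so some actives read negative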;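 note: plate controls were thrombin with DMSO for no effect and buffer wells lacking thrombin for full effect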
An asterisk follows results filed as active; nt = not tested or not shown; + = active, no number. Sampled rows, rich in hits. Any-hit rate of the full collection: about 2.3%. Cut-off read from the data, not from the text of the source, unless noted: active = inhibition above about 40%; inactive = the rest.

SMILES	STEP block	SUMO1-SIM PPI	DNMT1 inh	LMPTP block	Rpn11 inh	Scp-1 inhibitor	Rpn11 confirm	MMP-2 inh	Thrombin FP
CC(C)(C)c1cc(C(F)(F)F)c(C#N)c(=O)[nH]1	-1	9	0	-3	65*	-6	5	-22	4
CCn1cc(C(=O)O)c(=O)c2cc(F)c(N/N=C/c3ccccc3[N+](=O)[O-])cc21	1	25	12	46	100*	-24	-15	11	-14
CCOc1ccc(NC(=O)/C=C/c2ccc(OC)cc2)c([N+](=O)[O-])c1	1	-8	5	0	48*	-8	-16	-26	-20
O=c1ccc(-c2ccc(S(=O)(=O)N3CCN(c4cccc(Cl)c4)CC3)o2)n[nH]1	3	-8	11	-2	8	1	nt	nt	nt
COc1ccc2cc(/C=C3\SC(=S)NC3=O)c(N3CCOCC3)nc2c1	-4	8	-4	0	55*	-1	48*	25	+
CCC(CC)C(=O)c1c[nH]c(C(=O)NCc2cccs2)c1	-6	3	0	0	71*	4	-17	-36	-6
CC1(C(=O)Nc2cccc3ccccc23)CCN1C(=O)Cc1ccc(Cl)cc1Cl (centres undefined)	3	-4	-5	6	-4	nt	nt	nt	nt
COc1ccccc1-c1nc(SCC(=O)Nc2cc(C)on2)c2c(=O)n(C)c(=O)n(C)c2n1	2	-132	6	1	7	-5	nt	nt	nt
CN1CCN(c2ncnc3c2ncn3[C@H]2CN(Cc3ccc(F)cc3)C[C@@H](CO)O2)CC1	4	2	1	-1	-2	nt	nt	nt	nt
CSCCC(NS(=O)(=O)c1ccc(Cl)cc1)C(=O)OCc1c(Cl)cccc1Cl (centres undefined)	-5	0	-1	1	6	-6	nt	nt	nt
C(=N\Nc1nc2ccccc2[nH]1)/c1ccncc1	0	-10	0	2	-4	-3	nt	nt	nt
Cc1ccc(-c2nn(-c3cccc(F)c3)cc2CNCc2cccnc2)o1	12	-4	-10	6	48*	5	24	-13	21
O=C(NC(=S)Nc1ccc2oc(=O)ccc2c1)c1cc2ccccc2o1	4	75*	0	8	42*	-7	1	24	3
CC(C)CN1CCC1(C)C(=O)Nc1cc(-c2ccccc2)nn1C (centres undefined)	-3	1	0	-3	-2	nt	nt	nt	nt
Cc1ccc(OCC(=O)Nc2ccncc2)c(C)c1	2	5	-2	-2	2	-2	nt	nt	nt
CCOc1cc(NC(=O)C2CC2)c(OCC)cc1NC(=O)c1ccccn1	-1	-6	-10	1	3	-17	nt	nt	nt
OC(c1ccc(F)c(F)c1)c1nc(-c2ccc3ccccc3c2)cs1 (centres undefined)	-1	-6	45	3	4	nt	nt	nt	nt
COc1ccc(C2=NC(=O)NC2c2ccc(OC)cc2)cc1 (centres undefined)	1	-2	0	-1	39*	-9	9	-14	-6
Cc1ccc(Oc2cc([N+](=O)[O-])cc3c2C(=O)Nc2ccccc2O3)cc1	4	3	-5	1	49*	27	51*	-18	63*
O=C(CN1C(=O)CCSc2ccc(S(=O)(=O)N3CCCC3)cc21)Nc1ccccc1	1	1	3	0	-7	28	nt	nt	nt
O=S(=O)(c1ccc(Br)s1)N1CCN(c2ccccc2)CC1	-2	-4	-2	0	52*	-5	22	-1	21
COCCNC(=O)c1nn2c(C(F)(F)F)cc(-c3ccccc3)nc2c1Cl	-2	-6	1	1	2	4	nt	nt	nt
CCN1C(=O)/C(=C/C=C2/CCCN2C)OC1=S	0	-20	3	0	76*	-3	43*	6	54*
O=C(NCCc1ccco1)C(=O)NCC1OCCCN1S(=O)(=O)c1cc(F)ccc1F (centres undefined)	2	-4	-1	-1	9	-4	nt	nt	nt
CC(C)OC(=O)N(C)C[C@H]1OCc2cnnn2CCCC(=O)N([C@H](C)CO)C[C@H]1C	2	5	4	2	-1	nt	nt	nt	nt
SMILES	STEP block	SUMO1-SIM PPI	DNMT1 inh	LMPTP block	Rpn11 inh	Scp-1 inhibitor	Rpn11 confirm	MMP-2 inh	Thrombin FP
CC(=O)C1=C(C)NC(SCC(=O)c2ccc(Cl)cc2)=C(C#N)C1c1ccco1 (centres undefined)	3	-8	-16	1	33	-7	nt	nt	nt
COC(=O)C(Sc1ccc(Cl)cc1)C1SC(=S)N(Cc2ccccc2)C1=O (centres undefined)	-3	-5	8	0	56*	nt	-13	-5	-5
C[C@@H](NC(=O)c1[nH]cnc1C(=O)Nc1ccccc1F)c1ccccc1	-2	8	5	1	4	nt	nt	nt	nt
CCc1c(O)nc(SCC(=O)Nc2ccc(Br)cc2)n(-c2ccc(C)cc2)c1=O	-1	18	-2	0	20	-5	nt	nt	nt
Cc1ccc(-c2cc3c(N=O)c4ccccc4c-3n[nH]2)cc1	18	-4	75*	21	69*	16	20	4	-15
Cc1csc(=O)n1CC(=O)OCC(=O)c1ccc(Br)cc1	-2	-1	1	1	-7	-12	nt	nt	nt
Cn1c(=O)oc2cc(S(=O)(=O)NCC3CCCO3)ccc21 (centres undefined)	-5	0	10	-1	76*	-2	22	-4	20
Cc1occc1C(=O)/C(C#N)=C/c1ccc(O)c(Br)c1	1	-17	5	-2	143*	-8	116*	-24	101*
COc1ccc(Cn2nnnc2C(c2cccs2)N2CCN(c3ccc([N+](=O)[O-])cc3)CC2)cc1 (centres undefined)	1	-6	2	1	89*	5	-13	-27	4
O=C1N/C(=C/c2ccc(N3CCCC3)cc2)C(=O)N1c1ccccc1	0	-11	12	1	41*	-3	3	-20	-7
O=C(N/C(=N\O)c1ccccc1)Nc1ccc(Cl)cc1	-3	-4	-2	0	37*	1	-12	-47	-14
CC1CCN(c2ccc3c(c2)S(=O)(=O)c2cccc(C(=O)NC4CCCCC4)c2C3=O)CC1	-2	-30	-1	4	88*	-8	44*	-28	31
Cc1ccc(CSc2sc(C(=O)c3ccccc3)c(N)c2C#N)cc1	19	10	-18	3	81*	-10	-4	4	-5
